# Screens as filed in PubChem BioAssay.
# Sampled rows, rich in hits. Any-hit rate of the full collection: about 2.5%.
# MEKK2 WT-MEK5: raises or lowers MEK5 binding to wildtype human MEKK2 PB1 domain. bead flow cytometry, Alexa488-MEK5 binding to MEKK2 WT; actives lie on both sides. binding response (% of control), % at 10 µM. 1.1% of 290,000 active. AID 1531; in the data active = binding response below about 67% or above about 130%
# ABCB1 block: inhibitors of human ABCB1 transporter, ABCG2 counter-screen. P08183. CCRF-Adr cells, JC-1 efflux, flow cytometry. inhibition, % at 6.6 µM. 0.067% of 190,000 active; in the data active = inhibition above about 40%;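 note: higher value means more JC-1 retained so stronger ABCB1 efflux block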
# ABCG2 block: inhibitors of human ABCG2 transporter, ABCB1 counter-screen; Q9UNQ0; IgMXP3 cells, JC-1 efflux, flow cytometry; inhibition, % at 6.6 µM; 0.1% of 190,000 active; AID 1325;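 active = inhibition above 80%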
#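 Times: 10 min at 25 °C | Test system: Two drug-resistant human cell lines, ABCG2 and ABCB1 | Quantity: 3 million cells/mL final, two lines in 1:1 ratio | Signal: Flow cytometry, 530 nm JC-1 signal | Dosing: Compound at 6.6 µM | Controls: Nicardipine and DMSO wells | Reagent: JC-1 as fluorescent efflux pump substrate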
# MEKK2 mut-MEK5: signal of MEK5 binding to mutant human MEKK2 PB1 domain; percent response, % at 10 µM; bead flow cytometry, Alexa488-MEK5 binding to MEKK2 mutant; 0.35% of 290,000 active; in the data active = percent response above about 24%, passing the limit was not always enough
# Efflux pump mplx: antifungal efflux pump inhibition, Nile Red retention; S. cerevisiae Candida pump triplex; inhibition, % at 10 µM; 0.44% of 330,000 active;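 active = plate passing quality check with inhibition over a set limit, or well fluorescence over plate mean plus 4 SD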;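 note: Nile Red retained in pooled yeast measured as flow cytometry median fluorescence; higher means more Nile Red kept so more efflux inhibition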
# MEKK3 PB1 HTS: raises or lowers MEK5 binding to the human MEKK3 PB1 domain; bead-based flow cytometry, Alexa488-MEK5 binding to MEKK3; actives lie on both sides; 0 = blocked by unlabeled MEK5, 100 = vehicle; binding response (% of control), % at 10 µM; 1.4% of 290,000 active; AID 1529;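 active = binding response more than 3 SD above or below the average of its plate-row segment, actives on both sides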;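 note: Alexa488 bead fluorescence after subtracting the streptavidin-only scavenger bead signal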
# Target sequence (Q99759 whole entry, looked up, the tested form may be a part): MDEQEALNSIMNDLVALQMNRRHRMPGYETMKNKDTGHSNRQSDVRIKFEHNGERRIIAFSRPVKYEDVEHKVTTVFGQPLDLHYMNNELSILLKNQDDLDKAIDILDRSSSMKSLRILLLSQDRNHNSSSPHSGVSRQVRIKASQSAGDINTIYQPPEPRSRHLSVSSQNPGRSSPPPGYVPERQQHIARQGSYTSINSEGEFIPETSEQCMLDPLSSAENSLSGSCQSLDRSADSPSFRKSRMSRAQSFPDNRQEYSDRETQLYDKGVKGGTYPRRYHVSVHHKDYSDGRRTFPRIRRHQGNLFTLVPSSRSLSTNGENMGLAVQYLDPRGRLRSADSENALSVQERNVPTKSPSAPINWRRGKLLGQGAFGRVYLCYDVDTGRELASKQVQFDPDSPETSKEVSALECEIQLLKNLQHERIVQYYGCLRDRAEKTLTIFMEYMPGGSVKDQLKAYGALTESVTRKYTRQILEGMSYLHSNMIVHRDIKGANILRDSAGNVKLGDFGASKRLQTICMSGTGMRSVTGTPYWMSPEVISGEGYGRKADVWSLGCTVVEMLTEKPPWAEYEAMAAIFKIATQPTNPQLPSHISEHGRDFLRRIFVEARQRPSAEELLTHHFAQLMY
# MEKK2wt confirm: raises or lowers MEK5 binding to wildtype human MEKK2, retest | shares compounds with MEKK3 PB1 HTS | bead flow cytometry, Alexa488-MEK5 binding to MEKK2 WT; actives lie on both sides | binding response (% of control), % at 10 µM | 2.4% of 5,900 active; in the data active = binding response below about 16% or above about 210%; inactive = in between
# MEKK2mut confirm: signal of MEK5 binding to mutant human MEKK2, retest | shares compounds with MEKK3 PB1 HTS | bead flow cytometry, Alexa488-MEK5 binding to MEKK2 mutant | percent response, % at 10 µM | 2% of 5,900 active | AID 1893; in the data active = percent response mostly above about 71%, no sharp cut-off; inactive = mostly below about 38%;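 note: higher means compound restores mutant binding toward wildtype level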
# MEKK3-MEK5 inh: MEKK3-MEK5 PB1 inhibition, single concentration confirmation | 1.8% of 5,900 active | shares compounds with MEKK3 PB1 HTS | bead flow cytometry, Alexa488-MEK5 binding to MEKK3; stronger effect = lower value | binding response (% of control), % at 10 µM;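 active = binding response below 72% of control, or above a set upper limit, though filed actives all read lower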
# Numbers stand for hits; - = inactive; . = no result shown; ! = not active in a repeat; [ ] = remark or other dose.
SMILES,MEKK2 WT-MEK5,ABCB1 block,ABCG2 block,MEKK2 mut-MEK5,Efflux pump mplx,MEKK3 PB1 HTS,MEKK2wt confirm,MEKK2mut confirm,MEKK3-MEK5 inh
O=C(NC1CCN(Cc2ccccc2)CC1)c1ccc(Cn2c(=S)[nH]c3ccc(N4CCOCC4)cc3c2=O)cc1,154.0,-,-,-,-,-,-,-,-
CCN(CC)S(=O)(=O)c1ccc(C)c(NC(=O)Cn2cnc3cc([N+](=O)[O-])ccc3c2=O)c1,-,-,-,-,-,69.0[inhibitor],-,-,-
COc1ccc(C(CCNCc2ccc(N(C)C)cc2)c2ccccc2)cc1 (stereo not drawn),159.0,.,.,-,-,-,-,-,-
COc1ccc(CCC(=O)Nc2ccc(C)c([N+](=O)[O-])c2)cc1,-,-,-,-,-,161,-,-,-
CS(=O)(=O)N1CCN(c2ccccc2NC(=O)c2ccc(-c3ccc(Cl)cc3Cl)o2)CC1,-,-,-,-,-,-,.,.,.
CCOC(=O)Cc1csc(NC(=O)c2ccc(OC)c(OC)c2)n1,0.0[inhibitor],-,-,-,-,1.0[inhibitor],-,-,-
CCOc1ccc(CN2CCNC(=O)C2CC(=O)NCc2csc(C(C)C)n2)cc1 (stereo not drawn),-,.,.,-,.,-,.,.,.
O=C(CSc1ccccc1C(=O)NCc1ccccc1)NC1CCCCCCC1,-,-,-,-,-,131,-,-,-
Cc1ccc(NC(=O)CC2OC(=O)c3ccccc32)cc1S(=O)(=O)N1CCCCCC1 (stereo not drawn),.,.,.,.,-,.,.,.,.
Cc1c2ccccc2nc2c(F)c(N(C)C)c(F)c(F)c12,-,-,-,-,-,145,-,-,-
Cc1cc(C(=O)CN2CCN(CC(=O)Nc3ccc(F)cc3)CC2)c(C)n1C1CC1,.,.,.,.,-,.,.,.,.
O=C(C[n+]1cc(-c2ccc(F)cc2)n2c1CCC2)Nc1nc(-c2ccccc2)cs1,-,-,-,-,-,-,.,.,.
O=C(NN=C1c2ccccc2-c2ccccc21)c1ccccc1Br,8.0[inhibitor],-,-,-,-,4.0[inhibitor],-,-,-
O=C(CN(c1ccc(Cl)c(Cl)c1)S(=O)(=O)c1ccccc1)N1CCc2ccccc2C1,-,-,-,-,-,-,.,.,.
CN1CCN(C(=O)CSc2ccc(Cl)cc2)CC1,-,-,-,-,-,75[inhibitor],-,-,-
O=C(NNc1cc(Br)c(O)c(Br)c1)c1ccccc1,-,-,-,-,-,-,.,.,.
COc1cccc(-c2nn3c(-c4ccco4)nnc3s2)c1,-,.,.,-,-,-,.,.,.
COc1cc(/C=N/S(=O)(=O)CCc2ccccc2)ccc1O,-,-,-,-,-,-,.,.,.
O=C1NC[C@H](c2ccccc2)N(CCc2cccc(F)c2)C1=O,-,.,.,-,-,79.0[inhibitor],-,-,-
Cn1cc(S(=O)(=O)NC[C@H]2O[C@@H](n3cnc4c(N)ncnc43)[C@H](O)[C@@H]2O)cn1,.,.,.,.,-,.,.,.,.
Cc1ccc(NC(=O)c2ccncc2)cc1[N+](=O)[O-],-,-,-,-,-,152,-,-,-
Cc1ccc(-c2nn(-c3ccccc3)cc2CSC(=N)N)cc1,205.0,-,-,52.0,-,-,-,-,-
CCOc1cc(C)c(Cl)cc1S(=O)(=O)NCc1ccc2c(c1)OCO2,-,-,-,-,-,81.0[inhibitor],-,-,-
COc1cccc(NC(=O)c2ccc(N3C(=O)C4CCC(C)CC4C3=O)cc2)c1 (stereo not drawn),-,.,.,-,-,-,.,.,.
Cc1ccc(CSCCNS(C)(=O)=O)cc1,-,-,-,-,-,58.0[inhibitor],-,-,-
O=C(CSC1=Nc2ccccc2C2=NC(c3ccccc3)C(=O)N12)NC1CCCCC1 (stereo not drawn),-,-,-,-,-,124,-,-,-
CC(C)OC(=O)c1cc(NC(=S)Nc2ccc([N+](=O)[O-])cc2)cc(C(=O)OC(C)C)c1,169,-,-,40,-,-,-,-,-
COc1ccc(-c2csc(NC(=O)c3cccc(S(=O)(=O)N4CCN(C)CC4)c3)n2)cc1,-,-,-,-,-,72[inhibitor],-,-,-
Cc1nc2cc(NCc3ccccc3O)ccc2n1Cc1ccccc1,-,-,-,-,-,-,.,.,.
CCOC(=O)c1ccc(NC(=O)NCCc2cnc[nH]2)cc1,-,.,.,-,-,-,.,.,.
